In ChEMBL document CHEMBL2040730, “Synthesis of berbamine acetyl glycosides and evaluation of antitumor activity” (Eur J Med Chem, 2012):

Tests used:
Assay type in all cases: functional, cell-based
K562 = assay: Cytotoxicity against human K562 cells after 2 days by MTT assay
How it was run: (§1)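 Cells were seeded at 5 × 10³ per well and exposed to eight compound concentrations (50, 25, 12.5, 6.25, 3.13, 1.56, 0.78, 0.39), with positive and blank controls. Incubation was 2 days at 37 °C and 5% CO₂. MTT (5 mg/mL stock) was then added for 4 h. After the supernatant was removed, formazan was dissolved in DMSO for 20 min at room temperature. OD was read at 570 nm, and viability was expressed as % of compound-free medium controls.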

A549 = assay: Cytotoxicity against human A549 cells after 2 days by MTT assay; how it was run: as §1
L1210 = assay: Cytotoxicity against mouse L1210 cells after 2 days by MTT assay; how it was run: as §1

Row | SMILES | IC50 (K562; Homo sapiens, K562, 48 h) [nM] | IC50 (A549; Homo sapiens, A549, 48 h) [nM] | IC50 (L1210; Mus musculus, L1210, 48 h) [nM] | IC50 (K562; k562) [nM] | IC50 (L1210; l1210) [nM] | IC50 (A549; a549) [nM]
1 | COc1cc2c3cc1Oc1c(OC)c(OC)cc4c1[C@@H](Cc1ccc(O[C@@H]5O[C@H](COC(C)=O)[C@@H](OC(C)=O)[C@H](OC(C)=O)[C@H]5OC(C)=O)c(c1)Oc1ccc(cc1)C[C@@H]3N(C)CC2)N(C)CC4 | 1960 | 29500 | 570 | – | – | –
2 | COc1cc2c3cc1Oc1c(OC)c(OC)cc4c1[C@@H](Cc1ccc(O[C@@H]5O[C@H](COC(C)=O)[C@H](OC(C)=O)[C@H](OC(C)=O)[C@H]5OC(C)=O)c(c1)Oc1ccc(cc1)C[C@@H]3N(C)CC2)N(C)CC4 | 2030 | 43000 | 2170 | – | – | –
3 | COc1cc2c3cc1Oc1c(OC)c(OC)cc4c1[C@@H](Cc1ccc(O[C@@H]5OC[C@@H](OC(C)=O)[C@H](OC(C)=O)[C@H]5OC(C)=O)c(c1)Oc1ccc(cc1)C[C@@H]3N(C)CC2)N(C)CC4 | 1550 | ≥ 50000 | 1270 | – | – | –
4 | COc1cc2c3cc1Oc1c(OC)c(OC)cc4c1[C@@H](Cc1ccc(O[C@@H]5O[C@H](COC(C)=O)[C@@H](O[C@@H]6O[C@H](COC(C)=O)[C@@H](OC(C)=O)[C@H](OC(C)=O)[C@H]6OC(C)=O)[C@H](OC(C)=O)[C@H]5OC(C)=O)c(c1)Oc1ccc(cc1)C[C@@H]3N(C)CC2)N(C)CC4 [listing 1 of 2 here] | – | 27800 | – | 2230 | 300 | –
5 | COc1cc2c3cc1Oc1c(OC)c(OC)cc4c1[C@@H](Cc1ccc(O[C@@H]5O[C@H](COC(C)=O)[C@@H](O[C@@H]6O[C@H](COC(C)=O)[C@H](OC(C)=O)[C@H](OC(C)=O)[C@H]6OC(C)=O)[C@H](OC(C)=O)[C@H]5OC(C)=O)c(c1)Oc1ccc(cc1)C[C@@H]3N(C)CC2)N(C)CC4 | 3560 | ≥ 50000 | 2030 | – | – | –
6 | COc1cc2c3cc1Oc1c(OC)c(OC)cc4c1[C@@H](Cc1ccc(O[C@H]5O[C@@H](COC(C)=O)[C@H](OC(C)=O)[C@@H](OC(C)=O)[C@@H]5OC(C)=O)c(c1)Oc1ccc(cc1)C[C@@H]3N(C)CC2)N(C)CC4 | ≥ 50000 | ≥ 50000 | 2740 | – | – | –
7 | COc1cc2c3cc1Oc1c(OC)c(OC)cc4c1[C@@H](Cc1ccc(O[C@@H]5O[C@H](CO)[C@@H](O[C@@H]6O[C@H](CO)[C@@H](O)[C@H](O)[C@H]6O)[C@H](O)[C@H]5O)c(c1)Oc1ccc(cc1)C[C@@H]3N(C)CC2)N(C)CC4 | ≥ 50000 | ≥ 50000 | 10600 | – | – | –
8 | COc1cc2c3cc1Oc1c(OC)c(OC)cc4c1[C@@H](Cc1ccc(O)c(c1)Oc1ccc(cc1)C[C@@H]3N(C)CC2)N(C)CC4 | 4000 | 39700 | 2730 | – | – | –
9 | COc1cc2c3cc1Oc1c(OC)c(OC)cc4c1[C@@H](Cc1ccc(O[C@@H]5O[C@H](COC(C)=O)[C@@H](O[C@@H]6O[C@H](COC(C)=O)[C@@H](OC(C)=O)[C@H](OC(C)=O)[C@H]6OC(C)=O)[C@H](OC(C)=O)[C@H]5OC(C)=O)c(c1)Oc1ccc(cc1)C[C@@H]3N(C)CC2)N(C)CC4 [listing 2 of 2 here] | – | – | – | ≥ 50000 | 1850 | ≥ 50000
